≈ marks a conversion by molar mass, not a printed value. Calls of active or inactive are those of the source. No cut-off for these calls is given here.
Key:
Enterococcus faecalis = assay: Antibacterial activity against Streptococcus faecalis after 18 to 22 hrs by broth microdilution method; format: functional
In short: (§1)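 Clinical respiratory-tract isolates from patients, subcultured for purity and identified conventionally. Broth microdilution per NCCLS in Mueller–Hinton II broth; each plate had growth controls (bacteria, no compound) and medium-only controls. Incubation 18–22 h at 35 °C. MIC taken as the lowest concentration giving complete growth inhibition by unaided eye.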

Enterobacter = assay: Antibacterial activity against Enterobacter after 18 to 22 hrs by broth microdilution method; format: functional; in short: as §1
Klebsiella pneumoniae = assay: Antibacterial activity against Klebsiella pneumoniae after 18 to 22 hrs by broth microdilution method; format: functional; in short: as §1
Klebsiella oxytoca = assay: Antibacterial activity against Klebsiella oxytoca after 18 to 22 hrs by broth microdilution method; format: functional; in short: as §1
Helicobacter pylori [1] = assay: Antibacterial activity against metronidazole-resistant Helicobacter pylori NCTC 11637 after 72 hrs by agar dilution method; format: functional; settings: NCTC 11637, 72 h
In short: (§2)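 H. pylori clinical isolates (ATCC 43504 control each session) stored at -80 °C and subcultured twice on Columbia agar with 10% horse serum and 0.25% yeast extract. Suspensions of 0.5 McFarland were spotted by Steer's replicator at about 5 × 10⁵ CFU/spot onto agar with twofold compound dilutions. Plates were incubated 72 h at 37 °C in 10% CO₂. MIC was the lowest concentration without visible growth.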

[2] = system: Staphylococcus epidermidis; assay: Antibacterial activity against Staphylococcus epidermidis after 18 to 22 hrs by broth microdilution method; format: functional; in short: as §1
AGS [3] = assay: Antiinflammatory activity in human AGS cells assessed as inhibition of IL-8 production at 5 ug/mL after 24 hrs; format: functional, cell-based
In short: (§3)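 AGS gastric adenocarcinoma cells were grown in F-12K with 10% FBS. They were seeded at 1 × 10⁵/mL for 24 h, preincubated 1 h with compound at 5 or 0.5 µg/mL, then exposed to H. pylori.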

Helicobacter pylori [4] = assay: Antibacterial activity against metronidazole-resistant Helicobacter pylori isolate 18 after 72 hrs by agar dilution method; format: functional; settings: isolate 18, 72 h; in short: as §2
Escherichia coli = assay: Antibacterial activity against Escherichia coli after 18 to 22 hrs by broth microdilution method; format: functional; in short: as §1
[5] = system: Staphylococcus haemolyticus; assay: Antibacterial activity against Staphylococcus haemolyticus after 18 to 22 hrs by broth microdilution method; format: functional; in short: as §1
Helicobacter pylori [6] = assay: Antibacterial activity against Helicobacter pylori ATCC 43504 clinical isolates after 72 hrs by agar dilution method; format: functional; settings: ATCC 43504, 72 h
In short: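 Agar dilution per NCCLS. Twenty clinical strains from duodenal ulcer or gastritis patients, with ATCC 43504 as control in each session, were subcultured twice on Columbia agar plus 10% horse serum and 0.25% yeast extract (72 h, 37 °C, 10% CO₂). Inoculum of 0.5 McFarland in Wilkins Chalgren broth, about 5 × 10⁵ CFU/spot by Steer's replicator. Plates held twofold compound dilutions down to 0.0039 µg/mL and were incubated 72 h at 37 °C, 10% CO₂. MIC was the lowest concentration inhibiting visible growth.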

Proteus vulgaris = assay: Antibacterial activity against Proteus vulgaris after 18 to 22 hrs by broth microdilution method; format: functional; in short: as §1
Staphylococcus hominis = assay: Antibacterial activity against Staphylococcus hominis after 18 to 22 hrs by broth microdilution method; format: functional; in short: as §1
Pichia kudriavzevii = assay: Antifungal activity against Candida krusei after 24 hrs by broth microdilution method; format: functional
In short: (§4)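 Candida isolates from respiratory-tract specimens, tested by NCCLS broth microdilution in Sabouraud dextrose broth. Serial compound dilutions inoculated to 10³/mL, with fungus-only and medium-only controls. Incubated 24 h at 37 °C. MIC was the lowest concentration with complete visible growth inhibition.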

Staphylococcus aureus = assay: Antibacterial activity against Staphylococcus aureus after 18 to 22 hrs by broth microdilution method; format: functional; in short: as §1
Candida albicans = assay: Antifungal activity against Candida albicans after 24 hrs by broth microdilution method; format: functional; in short: as §4
Helicobacter pylori [7] = assay: Antibacterial activity against metronidazole-resistant Helicobacter pylori isolate 20 after 72 hrs by agar dilution method; format: functional; settings: isolate 20, 72 h; in short: as §2
[Candida] sake = Antifungal activity against Candida sake after 24 hrs by broth microdilution method; format: functional; settings: Fermentozyma sake; in short: as §4
AGS [8] = assay: Antiinflammatory activity in human AGS cells assessed as inhibition of IL-8 production at 0.5 ug/mL after 24 hrs; format: functional, cell-based; in short: as §3
Helicobacter pylori [9] = assay: Antibacterial activity against metronidazole-resistant Helicobacter pylori isolate 1 after 72 hrs by agar dilution method; format: functional; settings: isolate 1, 72 h; in short: as §2
Klebsiella aerogenes = assay: Antibacterial activity against Enterobacter aerogenes after 18 to 22 hrs by broth microdilution method; format: functional; in short: as §1
Citrobacter freundii = assay: Antibacterial activity against Citrobacter freundii after 18 to 22 hrs by broth microdilution method; format: functional; in short: as §1
Helicobacter pylori [10] = assay: Antibacterial activity against metronidazole-resistant Helicobacter pylori isolate 8 after 72 hrs by agar dilution method; format: functional; settings: isolate 8, 72 h; in short: as §2

Structure (SMILES)	MIC (Enterococcus faecalis) [µg/mL]	MIC (Enterobacter) [µg/mL]	MIC (Klebsiella pneumoniae) [µg/mL]	MIC (Klebsiella oxytoca) [µg/mL]	MIC (Helicobacter pylori [1]) [µg/mL]	MIC [2] [µg/mL]	inhibition (AGS [3])	MIC (Helicobacter pylori [4]) [µg/mL]	MIC (Escherichia coli) [µg/mL]	MIC [5] [µg/mL]	MIC50 (Helicobacter pylori [6]) [µg/mL]	MIC90 (Helicobacter pylori [6]) [µg/mL]	MIC (Proteus vulgaris) [µg/mL]	MIC (Staphylococcus hominis) [µg/mL]	MIC (Pichia kudriavzevii) [µg/mL]	MIC (Staphylococcus aureus) [µg/mL]	MIC (Candida albicans) [µg/mL]	MIC (Helicobacter pylori [7]) [µg/mL]	MIC (Helicobacter pylori [9]) [µg/mL]	MIC (Helicobacter pylori [10]) [µg/mL]	other results
O=C(O)c1ccc(NC(=O)c2cc3cc([N+](=O)[O-])ccc3oc2=O)cc1	> 128	> 128	> 128	> 128	128 (≈ 361 µM)	> 128	inactive	128 (≈ 361 µM)	> 128	> 128	128 (≈ 361 µM)	128 (≈ 361 µM)	> 128	> 128	> 128	> 128	> 128	64 (≈ 181 µM)	128 (≈ 361 µM)	64 (≈ 181 µM)	MIC ([Candida] sake): > 128 µg/mL; inhibition (AGS [8]): inactive; MIC (Klebsiella aerogenes): > 128 µg/mL; MIC (Citrobacter freundii): > 128 µg/mL
CCOC(=O)c1ccc(NC(=O)c2cc3cccc(O)c3oc2=O)cc1	> 128	> 128	> 128	> 128	> 128	> 128	inactive	> 128	> 128	> 128	> 128	> 128	> 128	> 128	> 128	> 128	> 128	> 128	> 128	> 128	MIC ([Candida] sake): > 128 µg/mL; inhibition (AGS [8]): inactive; MIC (Klebsiella aerogenes): > 128 µg/mL; MIC (Citrobacter freundii): > 128 µg/mL
O=C(O)c1ccc(NC(=O)c2cc3cccc(O)c3oc2=O)cc1	> 128	> 128	> 128	> 128	4 (≈ 12.3 µM)	> 128	inactive	> 128	> 128	> 128	> 128	> 128	> 128	> 128	> 128	> 128	> 128	> 128	> 128	> 128	MIC ([Candida] sake): > 128 µg/mL; inhibition (AGS [8]): inactive; MIC (Klebsiella aerogenes): > 128 µg/mL; MIC (Citrobacter freundii): > 128 µg/mL
O=C(O)c1ccc(NC(=O)c2cc3cc(O)ccc3oc2=O)cc1	> 128	> 128	> 128	> 128	16 (≈ 49.2 µM)	> 128	inactive	16 (≈ 49.2 µM)	> 128	> 128	16 (≈ 49.2 µM)	> 128	> 128	> 128	> 128	> 128	> 128	4 (≈ 12.3 µM)	4 (≈ 12.3 µM)	16 (≈ 49.2 µM)	MIC ([Candida] sake): > 128 µg/mL; inhibition (AGS [8]): inactive; MIC (Klebsiella aerogenes): > 128 µg/mL; MIC (Citrobacter freundii): > 128 µg/mL
Cc1ncc([N+](=O)[O-])n1CCO [METRONIDAZOLE]	–	–	–	–	128 (≈ 748 µM)	–	–	128 (≈ 748 µM)	–	–	2 (≈ 11.7 µM)	128 (≈ 748 µM)	–	–	–	–	–	128 (≈ 748 µM)	64 (≈ 374 µM)	64 (≈ 374 µM)	–

— ChEMBL document CHEMBL1208768, “Synthesis, selective anti-Helicobacter pylori activity, and cytotoxicity of novel N-substituted-2-oxo-2H-1-benzopyran-3-carboxamides” (Bioorg Med Chem Lett, 2010)
